From ChEMBL document CHEMBL4706664, “Rational drug design of 6-substituted 4-anilino-2-phenylpyrimidines for exploration of novel ABCG2 binding site” (Eur J Med Chem, 2021)

How the values were obtained:
[1] = target: T1, Broad substrate specificity ATP-binding cassette transporter ABCG2 (Homo sapiens, UniProt Q9UNQ0); experiment: Inhibition of ABCG2 (unknown origin) expressed in MDCK-II cells assessed as reduction in pheophorbide A efflux measured after 2 hrs by flow cytometry; assay type: cell-based
T1 sequence (Q9UNQ0 whole entry): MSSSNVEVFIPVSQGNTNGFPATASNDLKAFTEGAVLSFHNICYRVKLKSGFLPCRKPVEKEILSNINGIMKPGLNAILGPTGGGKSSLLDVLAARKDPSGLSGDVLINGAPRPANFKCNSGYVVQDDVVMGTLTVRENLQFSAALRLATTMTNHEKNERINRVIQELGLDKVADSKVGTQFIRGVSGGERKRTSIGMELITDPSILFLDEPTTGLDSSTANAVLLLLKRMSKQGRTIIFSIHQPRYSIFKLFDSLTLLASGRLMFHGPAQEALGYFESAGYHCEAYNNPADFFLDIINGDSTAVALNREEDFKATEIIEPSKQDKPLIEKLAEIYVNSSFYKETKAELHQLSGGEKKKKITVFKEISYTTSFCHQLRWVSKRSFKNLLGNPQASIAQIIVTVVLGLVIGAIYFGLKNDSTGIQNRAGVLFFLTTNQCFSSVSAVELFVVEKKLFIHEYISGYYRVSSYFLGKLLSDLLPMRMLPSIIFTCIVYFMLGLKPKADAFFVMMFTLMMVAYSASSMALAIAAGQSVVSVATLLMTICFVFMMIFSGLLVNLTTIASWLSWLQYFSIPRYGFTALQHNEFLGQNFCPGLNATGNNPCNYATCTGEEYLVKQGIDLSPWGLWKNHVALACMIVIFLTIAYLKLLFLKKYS
Method in brief: (§1)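 Pheophorbide A accumulation in MDCK II BCRP cells, about 45,000 cells/well in Krebs-HEPES buffer pH 7.4. Compound dilutions were prepared at 0.316–100 µM, and 20 µL of 5 µM pheophorbide A was added. Incubated 2 h at 37 °C, 5% CO2. Fluorescence read by flow cytometry (ex 488 nm, em 695/50 nm). IC50 and Imax are mean ± SEM of at least three independent experiments.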

ABCG2 [2] = target: T2, ABCG2 (Homo sapiens, UniProt Q9UNQ0); experiment: Inhibition of ABCG2 (unknown origin) expressed in MDCK-II cells assessed as reduction in pheophorbide A efflux measured after 2 hrs by flow cytometry relative to Ko143; assay type: cell-based; conditions: MDCK-II cells expressing ABCG2, probe pheophorbide A, read-out: Imax; method in brief: as §1
T2 sequence (Q9UNQ0 whole entry): T1 sequence (Q9UNQ0 whole entry)

ABCG2 [3] = experiment: Therapeutic index, ratio of GI50 for cytotoxicity against ABCG2 overexpressing MDCK-II cells to IC50 for inhibition of ABCG2 (unknown origin) expressed in MDCK-II cells; conditions: dog
ABCC1 = ABCC1 (Homo sapiens, UniProt P33527); experiment: Inhibition of ABCC1 (unknown origin) expressed in human NCI-H69AR cells assessed as reduction in calcein AM efflux at 10 uM preincubated for 30 mins followed by calcein AM addition and measured at 60 secs interval for 1 hr by fluorescence assay relative to control; assay type: cell-based; conditions: NCI-H69AR cells expressing ABCC1, probe calcein AM, time 90 min
ABCC1, sequence (P33527 whole entry): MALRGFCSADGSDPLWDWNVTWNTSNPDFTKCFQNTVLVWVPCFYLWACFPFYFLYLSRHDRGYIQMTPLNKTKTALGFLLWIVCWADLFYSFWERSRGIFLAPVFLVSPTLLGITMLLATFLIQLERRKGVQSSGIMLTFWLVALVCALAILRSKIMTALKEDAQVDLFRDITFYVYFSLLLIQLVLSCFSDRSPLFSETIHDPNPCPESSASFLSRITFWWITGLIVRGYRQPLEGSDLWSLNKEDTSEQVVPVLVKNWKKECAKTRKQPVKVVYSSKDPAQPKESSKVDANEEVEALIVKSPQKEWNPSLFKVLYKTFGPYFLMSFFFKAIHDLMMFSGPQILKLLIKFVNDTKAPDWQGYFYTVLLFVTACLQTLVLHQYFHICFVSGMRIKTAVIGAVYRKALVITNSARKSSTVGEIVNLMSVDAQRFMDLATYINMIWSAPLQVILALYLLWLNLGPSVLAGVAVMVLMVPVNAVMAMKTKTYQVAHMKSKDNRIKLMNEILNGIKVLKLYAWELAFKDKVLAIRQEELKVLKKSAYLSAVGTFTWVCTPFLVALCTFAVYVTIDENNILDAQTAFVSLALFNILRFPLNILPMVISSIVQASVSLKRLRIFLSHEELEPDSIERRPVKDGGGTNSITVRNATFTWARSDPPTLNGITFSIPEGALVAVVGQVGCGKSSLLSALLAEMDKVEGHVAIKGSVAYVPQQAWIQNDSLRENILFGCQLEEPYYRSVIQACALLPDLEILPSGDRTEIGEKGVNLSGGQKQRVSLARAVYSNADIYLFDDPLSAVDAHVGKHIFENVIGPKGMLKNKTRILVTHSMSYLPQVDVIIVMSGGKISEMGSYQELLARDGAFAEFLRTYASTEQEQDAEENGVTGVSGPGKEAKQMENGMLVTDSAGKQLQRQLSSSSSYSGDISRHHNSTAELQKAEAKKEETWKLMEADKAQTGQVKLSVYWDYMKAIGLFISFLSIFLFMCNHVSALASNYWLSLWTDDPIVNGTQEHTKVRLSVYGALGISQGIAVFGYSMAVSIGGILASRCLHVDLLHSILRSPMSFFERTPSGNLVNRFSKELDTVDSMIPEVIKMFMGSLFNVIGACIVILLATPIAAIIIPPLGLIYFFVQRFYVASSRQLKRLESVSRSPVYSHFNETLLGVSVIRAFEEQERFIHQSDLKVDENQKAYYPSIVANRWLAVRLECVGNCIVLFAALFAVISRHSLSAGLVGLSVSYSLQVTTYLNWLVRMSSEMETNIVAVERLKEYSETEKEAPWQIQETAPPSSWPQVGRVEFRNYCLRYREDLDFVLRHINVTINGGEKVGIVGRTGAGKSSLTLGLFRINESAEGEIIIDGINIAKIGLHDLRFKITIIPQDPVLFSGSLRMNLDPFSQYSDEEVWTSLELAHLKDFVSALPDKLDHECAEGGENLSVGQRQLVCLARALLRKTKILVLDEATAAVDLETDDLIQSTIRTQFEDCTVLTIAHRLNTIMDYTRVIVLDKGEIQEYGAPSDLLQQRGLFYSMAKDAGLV

ABCB1 = ABCB1 (Homo sapiens, UniProt P08183); experiment: Inhibition of ABCB1 (unknown origin) expressed in human A2780 ADR cells assessed as reduction in calcein AM efflux at 10 uM preincubated for 30 mins followed by calcein AM addition and measured at 60 secs interval for 1 hr by fluorescence assay relative to control; assay type: cell-based; conditions: A2780 ADR cells expressing ABCB1, probe calcein AM, time 90 min
ABCB1, sequence (P08183 whole entry): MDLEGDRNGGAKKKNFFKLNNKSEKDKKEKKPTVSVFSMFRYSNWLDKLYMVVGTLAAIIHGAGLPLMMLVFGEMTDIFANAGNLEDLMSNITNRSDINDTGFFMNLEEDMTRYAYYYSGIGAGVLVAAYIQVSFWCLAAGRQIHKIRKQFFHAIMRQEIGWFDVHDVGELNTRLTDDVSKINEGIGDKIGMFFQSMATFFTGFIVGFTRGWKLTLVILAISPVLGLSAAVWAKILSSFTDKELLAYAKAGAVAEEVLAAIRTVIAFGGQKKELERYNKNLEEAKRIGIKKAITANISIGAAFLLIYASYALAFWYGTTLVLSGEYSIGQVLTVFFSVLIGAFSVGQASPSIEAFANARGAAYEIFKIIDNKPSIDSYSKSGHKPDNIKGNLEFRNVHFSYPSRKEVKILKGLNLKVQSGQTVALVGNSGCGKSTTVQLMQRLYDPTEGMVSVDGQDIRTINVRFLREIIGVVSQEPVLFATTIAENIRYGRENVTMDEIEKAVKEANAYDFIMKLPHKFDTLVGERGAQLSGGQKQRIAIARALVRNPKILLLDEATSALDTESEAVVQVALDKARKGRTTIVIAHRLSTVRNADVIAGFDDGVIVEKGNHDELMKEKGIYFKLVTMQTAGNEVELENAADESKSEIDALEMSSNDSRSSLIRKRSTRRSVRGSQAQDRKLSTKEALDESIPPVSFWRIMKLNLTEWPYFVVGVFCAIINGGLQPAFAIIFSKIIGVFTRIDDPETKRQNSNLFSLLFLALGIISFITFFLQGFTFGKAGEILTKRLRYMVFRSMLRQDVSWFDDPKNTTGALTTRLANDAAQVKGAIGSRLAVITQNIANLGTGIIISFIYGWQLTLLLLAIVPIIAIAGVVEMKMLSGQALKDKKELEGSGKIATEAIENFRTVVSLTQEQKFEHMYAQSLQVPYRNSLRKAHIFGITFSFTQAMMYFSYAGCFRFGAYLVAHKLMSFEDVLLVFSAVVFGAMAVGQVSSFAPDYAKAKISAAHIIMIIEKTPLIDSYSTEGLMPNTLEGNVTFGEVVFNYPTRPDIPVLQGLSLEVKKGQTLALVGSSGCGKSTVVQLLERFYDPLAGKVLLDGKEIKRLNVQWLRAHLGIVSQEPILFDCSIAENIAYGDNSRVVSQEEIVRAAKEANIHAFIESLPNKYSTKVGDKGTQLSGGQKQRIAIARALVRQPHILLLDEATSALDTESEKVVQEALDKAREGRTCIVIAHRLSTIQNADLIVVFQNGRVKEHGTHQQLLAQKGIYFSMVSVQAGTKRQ
Method in brief: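 Calcein AM accumulation in A2780/ADR cells (30,000/well, Krebs-HEPES buffer pH 7.4). Cells preincubated with compound 30 min at 37 °C, 5% CO2. Screening at 10 µM.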

[4] = Cytotoxicity against wild-type MDCK-II cells assessed as reduction in cell viability measured after 72 hrs by MTT assay; assay type: cell-based, Canis lupus familiaris; conditions: dog
Method in brief: (§2)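 MTT cell viability. Compound dilution series prepared in culture medium at 3.16 µM to 1 mM (dilution stock; added 20 µL to 180 µL cells). Seeding per well: MDCK II and MDCK II BCRP 2000, A2780 and A2780/ADR 8000, H69AR 20,000. Incubated 72 h, 37 °C, 5% CO2. MTT 5 mg/mL added for 60 min, formazan dissolved in DMSO, absorbance 570 nm (690 nm background). Medium = 100%, 10% DMSO = 0% viability. GI50 by four-parameter logistic fit. Mean ± SEM of at least three independent experiments.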

[5] = target: ATP-dependent translocase ABCB1 (Homo sapiens, UniProt P08183); experiment: Inhibition of ABCB1 (unknown origin) expressed in human A2780 ADR cells assessed as reduction in calcein AM efflux preincubated for 30 mins followed by calcein AM addition and measured at 60 secs interval for 1 hr by fluorescence assay; assay type: cell-based
ATP-dependent translocase ABCB1, sequence (P08183 whole entry): as above
Method in brief: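 Calcein AM accumulation in A2780/ADR cells (30,000/well, Krebs-HEPES buffer pH 7.4). Cells preincubated with compound 30 min at 37 °C, 5% CO2. Then 20 µL of 3.125 µM calcein AM added. Fluorescence (ex 485/em 520 nm) read every 60 s for 1 h. […] Screening at 10 µM.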

[6] = Cytotoxicity against ABCG2 overexpressing MDCK-II cells assessed as reduction in cell viability measured after 72 hrs by MTT assay; assay type: ADME, cell-based, Canis lupus familiaris; conditions: dog; method in brief: as §2
[7] = Cytotoxicity against ABCB1 over expressing human A2780 ADR cells assessed as reduction in cell viability measured after 72 hrs by MTT assay; assay type: ADME, cell-based; conditions: ABCB1 overexpressing A2780 ADR cells; method in brief: as §2
[8] = Cytotoxicity against ABCC1 over expressing human NCI-H69AR cells assessed as reduction in cell viability measured after 72 hrs by MTT assay; assay type: ADME, cell-based; conditions: ABCC1 overexpressing NCI-H69AR cells; method in brief: as §2
[9] = Cytotoxicity against ABCB1 over expressing human A2780 cells assessed as reduction in cell viability measured after 72 hrs by MTT assay; assay type: ADME, cell-based; conditions: in the assay text read “human A2780 cells” for “ABCB1 over expressing human A2780 cells”; method in brief: as §2

| Structure (SMILES) | IC50 [1] [µM] | Emax at 2 h (ABCG2 [2]) [%] | selectivity ratio (ABCG2 [3]) | inhibition at 1 h, 10 µM (ABCC1) [%] | inhibition at 1 h, 10 µM (ABCB1) [%] | GI50 at 72 h [4] [µM] | IC50 ([5]; read-out: IC50) [µM] | GI50 at 72 h [6] [µM] | GI50 at 72 h [7] [µM] | GI50 at 72 h [8] [µM] | GI50 at 72 h [9] [µM] | IC50 ([5]; a2780 adr) |
| --- | --- | --- | --- | --- | --- | --- | --- | --- | --- | --- | --- | --- |
| Cc1cc(Nc2ccc(C#N)cc2)nc(-c2ccccc2)n1 | 0.189 | 87 | – | – | – | – | – | – | – | – | – | – |
| N#Cc1ccc(Nc2cc(NCc3cccnc3)nc(-c3ccccc3)n2)cc1 | 0.373 | 91 | 14.9 | > 20 | > 20 | 7.47 | 5.41 | 5.54 | – | – | – | – |
| N#Cc1ccc(Nc2cc(Nc3ccc(O)cc3)nc(-c3ccccc3)n2)cc1 | 0.387 | 76 | – | > 20 | > 20 | 5.3 | 4.54 | 5.15 | 9.21 | 13.7 | 8.02 | – |
| CNc1cc(Nc2ccc(C#N)cc2)nc(-c2ccccc2)n1 | 0.141 | 68 | 180 | – | > 20 | 34.1 | 25.9 | 25 | – | – | – | – |
| N#Cc1ccc(Nc2cc(NCc3ccccn3)nc(-c3ccccc3)n2)cc1 | 0.21 | 88 | 40.8 | – | > 20 | 9.44 | 3.4 | 8.56 | – | – | – | – |
| N#Cc1ccc(Nc2cc(NCCCCc3ccccc3)nc(-c3ccccc3)n2)cc1 | 0.147 | 61 | 65 | – | – | 10.6 | – | 9.48 | – | – | – | Not Active |
| N#Cc1ccc(Nc2cc(Nc3cccc(O)c3)nc(-c3ccccc3)n2)cc1 | 0.608 | 66 | – | > 20 | > 20 | 5.24 | 3.52 | 5.12 | 5.91 | 11 | 3.55 | – |
| N#Cc1ccc(Nc2cc(Nc3ccc(C#N)cc3)nc(-c3ccccc3)n2)cc1 | 0.133 | 60 | 58.7 | – | > 20 | 7.09 | 6.75 | 7.78 | – | – | – | – |
| N#Cc1ccc(Nc2cc(Nc3ccccc3)nc(-c3ccccc3)n2)cc1 | 0.169 | 84 | 24 | – | > 20 | 4.95 | 5.38 | 4.05 | – | – | – | – |
